In the library only some 1.6% were active in any assay of this set; here they are far more common.
PLCg1 inh: PLC-gamma1 enzyme inhibitors, primary screen, biochemical, fluorescence, purified enzyme; fluorogenic substrate; AID 720700, 2013; 370,000 tested, 0.84% active; inhibition, % at 12.2 µM; 1-phosphatidylinositol 4,5-bisphosphate phosphodiesterase gamma-1 (Homo sapiens), P19174; in the data active means inhibition above about 9.5%
sPLA2-III inh: human group III sPLA2 inhibitors, primary screen, biochemical, QFRET, BODIPY PC-A2 liposome substrate | 370,000 tested, 0.56% active | inhibition, % at 12.2 µM | Group 3 secretory phospholipase A2 (Homo sapiens), Q9NZ20 | QFRET BODIPY PC-A2 liposome hydrolysis, fluorescence;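 active means inhibition above mean plus 3 SD of compounds lying within the high and low control bounds, cut at about 19% in these data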;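 further: 0% = median of test compound wells and 100% = no enzyme DMSO wells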
proCasp3 act: activators of human procaspase-3 D3A mutant, primary screen, biochemical, absorbance, PC-3 D3A mutant, single concentration. recombinant procaspase-3 D3A, Ac-DEVD-pNA absorbance 405 nm. AID 463141, 2010. activation, % at 8.5 µM. 330,000 tested, 0.11% active. Caspase-3 (Homo sapiens), P42574;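 active means activation above the mean of all tested compounds plus 3 SD, cut at about 21% in these data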;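 further: 0% = DMSO alone and 100% = DMSO wells spiked with extra 5 µM PC-3 D3A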
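material = Procaspase-3 D3A mutant | probe or stimulus = Ac-DEVD-pNA | compound = single dose, 8.5 µM nominal compound, 0.8% DMSO | timing = 1 h preincubation, 2 h reaction | measured by = 405 nm absorbance of p-nitroaniline, reads at 0 and 120 min | benchmarks = DMSO-only low control, 5 µM PC-3 D3A high control | repeats = singlicate, each compound tested once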
PLC-beta3 inh: human PLC-beta3 inhibitors, primary screen, biochemical, fluorescence | AID 720704, 2013 | Purified PLC-beta3, fluorogenic substrate | 1-phosphatidylinositol 4,5-bisphosphate phosphodiesterase beta-3 (Homo sapiens), Q01970 | 370,000 tested, 0.18% active | inhibition, % at 12.2 µM; in the data active means inhibition above about 11%;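 further: 0% = median of compound wells on plate and 100% = full blocker control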
Target sequence (Q01970 whole entry, looked up): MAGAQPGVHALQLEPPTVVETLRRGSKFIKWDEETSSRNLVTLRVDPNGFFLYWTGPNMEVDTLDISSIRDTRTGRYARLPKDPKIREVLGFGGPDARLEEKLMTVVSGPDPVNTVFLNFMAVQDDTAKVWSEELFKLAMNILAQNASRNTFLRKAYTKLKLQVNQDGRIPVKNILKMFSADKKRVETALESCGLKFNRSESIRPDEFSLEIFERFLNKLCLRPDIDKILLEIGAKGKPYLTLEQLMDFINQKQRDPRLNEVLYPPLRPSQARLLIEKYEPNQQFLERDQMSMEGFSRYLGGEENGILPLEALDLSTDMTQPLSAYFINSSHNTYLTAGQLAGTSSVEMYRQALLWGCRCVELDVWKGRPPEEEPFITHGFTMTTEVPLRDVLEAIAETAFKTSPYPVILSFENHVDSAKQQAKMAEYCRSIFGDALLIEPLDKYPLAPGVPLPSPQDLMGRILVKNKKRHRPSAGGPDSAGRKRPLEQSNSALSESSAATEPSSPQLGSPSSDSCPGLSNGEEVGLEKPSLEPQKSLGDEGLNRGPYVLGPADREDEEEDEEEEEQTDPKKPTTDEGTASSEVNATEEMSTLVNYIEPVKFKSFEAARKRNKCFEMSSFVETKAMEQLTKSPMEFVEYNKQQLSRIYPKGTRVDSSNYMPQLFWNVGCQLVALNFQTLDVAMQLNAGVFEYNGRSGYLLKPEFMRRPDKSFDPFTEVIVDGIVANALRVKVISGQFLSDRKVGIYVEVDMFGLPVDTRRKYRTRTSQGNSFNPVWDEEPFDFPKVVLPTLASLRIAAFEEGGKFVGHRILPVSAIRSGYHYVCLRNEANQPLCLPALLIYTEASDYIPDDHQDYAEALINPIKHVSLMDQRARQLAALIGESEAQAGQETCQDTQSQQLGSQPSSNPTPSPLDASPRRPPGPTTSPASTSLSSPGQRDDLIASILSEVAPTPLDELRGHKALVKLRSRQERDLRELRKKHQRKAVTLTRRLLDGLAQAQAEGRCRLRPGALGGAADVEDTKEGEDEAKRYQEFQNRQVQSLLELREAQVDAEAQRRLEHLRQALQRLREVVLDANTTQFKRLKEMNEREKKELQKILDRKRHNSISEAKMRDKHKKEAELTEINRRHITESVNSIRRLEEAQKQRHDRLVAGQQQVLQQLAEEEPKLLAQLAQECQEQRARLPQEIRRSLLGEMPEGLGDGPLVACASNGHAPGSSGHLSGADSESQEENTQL
procasp7 counter: procaspase-7 activators, primary screen, counter-screen for procaspase-3 activator project, biochemical, absorbance, HTS, human. activation, % at 8.5 µM. Caspase-7 (Homo sapiens), P55210. AID 463210, 2010. 330,000 tested, 0.093% active. recombinant procaspase-7, Ac-DEVD-pNA absorbance 405 nm; D23A/D198A/D206A triple mutant, cannot self-cleave; scale: DMSO 0, 5 µM enzyme 100;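 active means percent activation above the screen-wide mean plus 3 SD, cut at about 25% in these data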
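signal = Epi-absorbance of released pNA at 405 nm, two timepoints | assay system = Uncleavable procaspase-7 mutant enzyme | reagent = Ac-DEVD-pNA substrate, 400 µM as added | times = 1 h enzyme–compound preincubation and 2 h substrate reaction, both 25 °C | benchmarks = low DMSO alone, high DMSO plus 5 µM PC-7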
hGIII sPLA2 conf: human group III sPLA2 inhibitors, confirmation, biochemical, QFRET, triplicate. inhibition, % at 12.2 µM. shares compounds with sPLA2-III inh. 2,000 tested, 34% active. recombinant hGIII-sPLA2, BODIPY PC-A2 QFRET fluorescence. AID 743280, 2014;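 active means mean inhibition across triplicates above the hit cutoff set in the earlier primary screen, cut at about 19% in these data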;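 further: 0% = enzyme with DMSO and 100% = DMSO wells lacking enzyme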
BODIPY interf: 535nm fluorescence optical interference, confirmation, artefact control for HGIII-sPLA2 inhibitor project, biochemical, QFRET; 2,000 tested, 8.5% active; BODIPY FL product fluorescence interference; shares compounds with sPLA2-III inh; inhibition, % at 12.2 µM;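 active means average inhibition above the solvent-only control mean plus 3 SD, cut at about 6% in these data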;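 further: 0% = DMSO with substrate plus product and 100% = DMSO with substrate alone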
535nm interf DR: 535nm fluorescence optical interference, dose response, artefact control for HGIII-sPLA2 inhibitor project, biochemical, QFRET | IC50, µM | shares compounds with sPLA2-III inh | BODIPY FL product fluorescence interference, cell-free | 240 tested, under 10 active | AID 743455, 2014;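 active means IC50 at or below 10 µM; inactive means IC50 above 10 µM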
Numbers without * were called inactive; i = inactive; . = no result shown.

SMILES	PLCg1 inh	sPLA2-III inh	proCasp3 act	PLC-beta3 inh	procasp7 counter	hGIII sPLA2 conf	BODIPY interf	others
O=C(NCc1ccc(F)cc1)C1CCCN(c2nc3ccccc3o2)C1 (stereo unspecified)	1	-2	.	2	.	.	.
COCCCNc1nc2c(c(=O)n(Cc3ccc(Cl)cc3)c(=O)n2C)n1C	1	4	-3	-8	-4	.	.
CCCC(=O)NC(=S)Nc1nc(-c2ccc(OC)cc2)cs1	0	23*	-11	-1	-1	24*	-1
COc1ccc(NC(=O)c2cc(-c3cc(C)ccc3O)n[nH]2)cc1Cl	5	20*	1	7	4	-3	-1
O=C(NN1C(=O)NC2(CCCCC2)C1=O)c1cc(F)cc(F)c1	-1	-2	1	-3	8	.	.
CCOc1ccc(C(=O)NC(=S)Nc2ncccc2C)cc1[N+](=O)[O-]	3	20*	-4	1	-3	10	-8
CCc1cnc(Nc2nc(C(N)c3ccccc3Cl)cs2)nc1 (stereo unspecified)	9	26*	.	-2	.	3	-7
COc1ccc(C(=O)NCCS(=O)(=O)NCc2ccccc2)cc1	-1	-2	10	-6	3	.	.
CCN(CC)S(=O)(=O)c1ccc(OC)c(NC(=O)C(C)Oc2ccc3c(C)cc(=O)oc3c2)c1 (stereo unspecified)	-4	-8	2	-7	0	.	.
Nc1nonc1OCCOCCOCCOc1nonc1N	0	1	3	2	13	.	.
COC(=O)c1ccccc1NC(=O)Nc1c(C)n(C)n(-c2ccccc2)c1=O	2	3	-2	-6	-14	.	.
CN(C)c1ccc(NC(=O)Nc2ccc3c(c2)nnn3C)cc1	-18	19*	-6	-24	-21	7	-4
Cc1cccc(OCCNc2cc(N3CCN(C)CC3)ccc2[N+](=O)[O-])c1	4	-7	0	-1	-6	.	.
COc1ccccc1NC(=O)c1ccccc1C(=O)Nc1ccccc1OC	2	-1	2	-8	10	.	.
CS/C(N)=N/N=C/c1c(O)ccc2ccccc12	-26	23*	-5	-40	-20	28*	0
Cc1cccc(C2CC(c3ccccc3)=NN2c2ccc(S(N)(=O)=O)cc2)c1 (stereo unspecified)	i	1	.	i	.	.	.
Cc1ccc(N=Nc2cc(C)ccc2O)c(C)c1	0	9	.	-4	.	.	.
OC(c1cccc(Cl)c1)c1nc(-c2ccoc2)cs1 (stereo unspecified)	-3	0	.	-21	.	.	.
Cc1ccc(C(=O)n2nc(-c3cccnc3)nc2N)cc1	0	0	0	-2	-5	.	.
O=C(Nc1cccnc1N1CCOCC1)c1cccs1	3	22*	-8	-8	7	0	-5
CC(c1ccccc1)n1c(-c2cccs2)nc2c(c(=O)c3ccccc3n2C)c1=O (stereo unspecified)	-9	17	7	-21	-5	.	.
Nc1ccc2c(c1)C(=O)c1cc([N+](=O)[O-])ccc1-2	1	29*	.	0	.	8	4
CN(C)c1ccc(C(=S)Nc2ccccc2)cc1	6	22*	7	-1	-14	21*	3
CCOC(=O)N1CCN(S(=O)(=O)c2ccc(F)c(C(=O)Nc3ccc(C(C)C)cc3)c2)CC1	0	20*	-4	-4	-12	-19	-17
Cc1cccc(NC(=S)NNC(=O)c2ccc3c(c2)OCO3)c1	-3	23*	-14	-1	-10	43*	0	535nm interf DR=>122
SMILES	PLCg1 inh	sPLA2-III inh	proCasp3 act	PLC-beta3 inh	procasp7 counter	hGIII sPLA2 conf	BODIPY interf	others
O=C(C1CCN(S(=O)(=O)c2cc(Cl)ccc2Cl)CC1)N1CCCC1	-2	1	-4	0	-1	.	.
O=C(NNC(=S)NC(=O)c1ccccc1Cl)c1cccc([N+](=O)[O-])c1	1	25*	-1	0	-9	37*	-1	535nm interf DR=>122
NC(=S)N/N=C1\CCSc2ccc(Cl)cc21	-8	30*	-5	-36	-13	15	-6
C#CC[N+](C)(C)CCCCCCCC	-3	7	-4	1	4	.	.
COc1ccccc1NC(=S)NNC(=O)c1ccccc1Br	1	22*	-11	-2	-14	19	0
O=C(NNC(=S)Nc1ccccc1Cl)c1ccccc1Cl	-2	26*	-1	-7	-1	35*	5	535nm interf DR=>122
COc1ccccc1NC(=S)NNC(=O)c1cc(C)nn1C	8	19*	-5	5	-2	22*	-4
Cc1ccc(N(Cc2cc3ccc(C)cc3[nH]c2=O)S(=O)(=O)c2ccccc2)cc1	-11	-2	1	-16	-1	.	.
Cc1ccccc1/C=N/n1c(-c2cc(-c3ccccc3)n[nH]2)n[nH]c1=S	-2	26*	-8	-11	-16	-70	6
Cc1coc2c(C)c3oc(=O)c(CCC(=O)NCCCN4CCCC4=O)c(C)c3cc12	-155	4	2	-204	-6	.	.
CC(=O)Nc1ccc(S(=O)(=O)NCc2cn3c(C)csc3n2)cc1	0	0	4	1	-5	.	.
Cc1ccc(C)c(N2CCN(CC3CCCCC3)CC2)c1	2	21*	6	1	2	15	-12
O=C(OC1CCOC1=O)c1cc(-c2ccccc2)nc2ccccc12 (stereo unspecified)	-17	-1	4	-24	0	.	.
COCCNC(=O)c1ccc(Cl)c(S(=O)(=O)Nc2cccc(C)c2C)c1	0	-7	-7	-5	2	.	.
O=C(NNc1ccccc1[N+](=O)[O-])Nc1ccc(Cl)c(Cl)c1	6	27*	3	4	-2	28*	9.8*

Screening results from PubChem BioAssay.
